# Activity calls are given as the source filed them. The rule behind the calls is not given here.
# Assays:
# Cytochrome P450 2C8 = molecular target: T1, Cytochrome P450 2C8 (Homo sapiens, UniProt P10632); test: Inhibition of CYP2C8 (unknown origin); type: ADME
# T1 sequence (P10632 whole entry): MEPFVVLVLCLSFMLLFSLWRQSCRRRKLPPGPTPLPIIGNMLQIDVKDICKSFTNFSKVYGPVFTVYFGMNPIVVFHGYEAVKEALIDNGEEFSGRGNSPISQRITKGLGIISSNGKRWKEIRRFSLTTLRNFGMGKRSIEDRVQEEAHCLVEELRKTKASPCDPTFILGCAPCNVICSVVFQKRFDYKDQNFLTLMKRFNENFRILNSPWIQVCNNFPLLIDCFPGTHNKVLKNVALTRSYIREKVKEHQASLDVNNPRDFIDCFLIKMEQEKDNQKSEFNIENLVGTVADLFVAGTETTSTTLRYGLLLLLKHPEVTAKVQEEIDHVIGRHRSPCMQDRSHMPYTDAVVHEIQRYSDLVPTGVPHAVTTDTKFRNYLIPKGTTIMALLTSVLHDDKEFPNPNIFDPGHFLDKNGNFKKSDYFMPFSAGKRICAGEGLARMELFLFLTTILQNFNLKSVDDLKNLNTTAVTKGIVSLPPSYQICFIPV
# [1] = Metabolic stability in mouse liver microsomes assessed as parent compound remaining; type: ADME, microsome
# Cytochrome P450 3A4 = Cytochrome P450 3A4 (Homo sapiens, UniProt P08684); test: Inhibition of CYP3A4 (unknown origin) using BFC as substrate; type: ADME
# Chain of Cytochrome P450 3A4 (P08684 whole entry): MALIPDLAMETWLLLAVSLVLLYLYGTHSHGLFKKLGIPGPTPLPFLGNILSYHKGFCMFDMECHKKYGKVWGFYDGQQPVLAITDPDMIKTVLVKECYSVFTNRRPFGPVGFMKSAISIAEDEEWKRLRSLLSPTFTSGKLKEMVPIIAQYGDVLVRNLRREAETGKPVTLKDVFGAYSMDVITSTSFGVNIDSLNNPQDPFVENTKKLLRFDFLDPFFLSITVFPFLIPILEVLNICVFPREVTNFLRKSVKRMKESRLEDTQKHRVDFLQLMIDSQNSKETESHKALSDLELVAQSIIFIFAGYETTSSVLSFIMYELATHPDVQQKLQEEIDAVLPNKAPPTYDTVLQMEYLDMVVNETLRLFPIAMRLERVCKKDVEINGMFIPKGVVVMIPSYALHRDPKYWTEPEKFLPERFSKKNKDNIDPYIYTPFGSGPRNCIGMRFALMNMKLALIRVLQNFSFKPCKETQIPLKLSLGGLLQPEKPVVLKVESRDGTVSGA
# Cytochrome P450 2D6 = Cytochrome P450 2D6 (Homo sapiens, UniProt P10635); test: Inhibition of recombinant human CYP2D6 expressed in insect microsomes using AMMC as substrate preincubated for 30 mins followed by NADPH addition measured after 45 mins by fluorescence assay; type: ADME
# Chain of Cytochrome P450 2D6 (P10635 whole entry): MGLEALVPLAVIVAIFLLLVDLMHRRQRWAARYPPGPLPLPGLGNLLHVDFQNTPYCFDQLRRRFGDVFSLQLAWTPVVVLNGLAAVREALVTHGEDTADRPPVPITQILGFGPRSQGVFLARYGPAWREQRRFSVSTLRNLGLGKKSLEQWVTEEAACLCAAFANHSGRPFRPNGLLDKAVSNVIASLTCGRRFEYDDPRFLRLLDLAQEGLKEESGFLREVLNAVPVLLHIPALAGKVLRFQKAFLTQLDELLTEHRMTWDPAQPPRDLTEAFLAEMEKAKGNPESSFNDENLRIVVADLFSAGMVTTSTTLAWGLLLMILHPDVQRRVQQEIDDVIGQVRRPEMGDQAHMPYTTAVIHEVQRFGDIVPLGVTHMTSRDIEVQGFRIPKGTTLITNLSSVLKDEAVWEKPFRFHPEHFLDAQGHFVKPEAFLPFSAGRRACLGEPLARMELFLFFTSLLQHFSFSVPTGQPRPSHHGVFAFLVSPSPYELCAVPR
# [2] = Permeability of the compound in pH 7.4 buffer after 4 hrs by PAMPA; type: ADME; conditions: read-out: permeability
# Procedure, shortened: (§1)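 Parallel artificial membrane permeability assay (PAMPA) for passive transcellular permeability, run at pH 7.4 and at pH 5.5, with permeability reported in nm/s.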
# [3] = molecular target: T2, Muscarinic acetylcholine receptor M3 (Homo sapiens, UniProt P20309); test: Antagonist activity at mAChR M3 in human CCRF-CEM cells assessed as inhibition of acetylcholine-mediated calcium flux incubated for 25 mins followed by acetylcholine stimulation measured for 90 secs; type: functional, cell-based
# Target sequence in this assay (P20309 whole entry): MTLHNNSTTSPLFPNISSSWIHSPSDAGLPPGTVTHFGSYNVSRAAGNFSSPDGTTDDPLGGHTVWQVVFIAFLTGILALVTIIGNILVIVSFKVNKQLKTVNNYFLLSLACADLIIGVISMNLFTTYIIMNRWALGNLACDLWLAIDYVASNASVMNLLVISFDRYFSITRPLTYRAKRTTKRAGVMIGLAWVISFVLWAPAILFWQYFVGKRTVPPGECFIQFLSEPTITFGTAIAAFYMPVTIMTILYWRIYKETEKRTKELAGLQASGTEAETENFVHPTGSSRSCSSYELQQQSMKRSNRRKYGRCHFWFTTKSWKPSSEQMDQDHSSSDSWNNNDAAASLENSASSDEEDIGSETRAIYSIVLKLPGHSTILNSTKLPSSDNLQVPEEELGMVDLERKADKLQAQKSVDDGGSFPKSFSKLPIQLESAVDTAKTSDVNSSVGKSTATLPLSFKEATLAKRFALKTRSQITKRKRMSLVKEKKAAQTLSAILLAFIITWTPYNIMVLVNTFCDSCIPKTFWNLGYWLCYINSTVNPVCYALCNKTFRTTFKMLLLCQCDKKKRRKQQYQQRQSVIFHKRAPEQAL
# [4] = molecular target: T3, C-X-C chemokine receptor type 4 (Homo sapiens, UniProt P61073); test: Antagonist activity at CXCR4 in human CCRF-CEM cells assessed as inhibition of CXCL12-mediated calcium flux incubated for 25 mins followed by CXCL12 stimulation measured for 90 secs; type: functional, cell-based
# T3 sequence (P61073 whole entry): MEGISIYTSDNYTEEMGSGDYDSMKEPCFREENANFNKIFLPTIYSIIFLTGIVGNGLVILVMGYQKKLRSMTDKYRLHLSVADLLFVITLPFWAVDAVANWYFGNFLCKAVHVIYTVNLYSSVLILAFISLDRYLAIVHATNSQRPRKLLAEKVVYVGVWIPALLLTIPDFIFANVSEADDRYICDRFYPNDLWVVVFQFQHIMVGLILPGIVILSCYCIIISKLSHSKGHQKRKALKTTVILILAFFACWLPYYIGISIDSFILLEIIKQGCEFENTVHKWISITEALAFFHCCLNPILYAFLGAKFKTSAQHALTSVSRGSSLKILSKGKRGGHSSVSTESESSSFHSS
# [5] = Metabolic stability in rat liver microsomes assessed as parent compound remaining; type: ADME, microsome
# [6] = Metabolic stability in human liver microsomes assessed as parent compound remaining; type: ADME, microsome
# [7] = Permeability of the compound in pH 5.5 buffer after 4 hrs by PAMPA; type: ADME; conditions: for Papp at 4 h: PAMPA, pH 5.5, read-out: permeability; procedure, shortened: as §1
# [8] = molecular target: T2, Muscarinic acetylcholine receptor M3; test: Agonist activity at mAChR M3 in human CCRF-CEM cells assessed as increase in calcium flux incubated for 90 secs; type: functional, cell-based
# Target sequence in this assay (P20309 whole entry, looked up): as the sequence (P20309 whole entry) above
# [9] = molecular target: T3, C-X-C chemokine receptor type 4; test: Agonist activity at CXCR4 in human CCRF-CEM cells assessed as increase in calcium flux incubated for 90 secs; type: functional, cell-based
# Cytochrome P450 2C19 = Cytochrome P450 2C19 (Homo sapiens, UniProt P33261); test: Inhibition of CYP2C19 (unknown origin); type: ADME
# Chain of Cytochrome P450 2C19 (P33261 whole entry): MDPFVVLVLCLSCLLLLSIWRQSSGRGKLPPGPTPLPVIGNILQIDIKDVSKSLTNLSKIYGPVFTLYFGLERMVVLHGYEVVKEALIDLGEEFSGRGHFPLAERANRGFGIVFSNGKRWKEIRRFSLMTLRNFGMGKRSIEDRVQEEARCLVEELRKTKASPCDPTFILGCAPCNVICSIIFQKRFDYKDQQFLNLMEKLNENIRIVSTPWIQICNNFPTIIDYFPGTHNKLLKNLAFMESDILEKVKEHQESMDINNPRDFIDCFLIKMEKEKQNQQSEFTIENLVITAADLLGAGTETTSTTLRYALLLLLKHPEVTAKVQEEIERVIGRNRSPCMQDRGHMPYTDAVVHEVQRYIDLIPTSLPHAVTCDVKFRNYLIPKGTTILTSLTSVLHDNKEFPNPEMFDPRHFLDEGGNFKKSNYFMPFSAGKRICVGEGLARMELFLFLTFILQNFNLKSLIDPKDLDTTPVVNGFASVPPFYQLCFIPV
# Cytochrome P450 2B6 = molecular target: T4, Cytochrome P450 2B6 (Homo sapiens, UniProt P20813); test: Inhibition of CYP2B6 (unknown origin); type: ADME
# T4 sequence (P20813 whole entry): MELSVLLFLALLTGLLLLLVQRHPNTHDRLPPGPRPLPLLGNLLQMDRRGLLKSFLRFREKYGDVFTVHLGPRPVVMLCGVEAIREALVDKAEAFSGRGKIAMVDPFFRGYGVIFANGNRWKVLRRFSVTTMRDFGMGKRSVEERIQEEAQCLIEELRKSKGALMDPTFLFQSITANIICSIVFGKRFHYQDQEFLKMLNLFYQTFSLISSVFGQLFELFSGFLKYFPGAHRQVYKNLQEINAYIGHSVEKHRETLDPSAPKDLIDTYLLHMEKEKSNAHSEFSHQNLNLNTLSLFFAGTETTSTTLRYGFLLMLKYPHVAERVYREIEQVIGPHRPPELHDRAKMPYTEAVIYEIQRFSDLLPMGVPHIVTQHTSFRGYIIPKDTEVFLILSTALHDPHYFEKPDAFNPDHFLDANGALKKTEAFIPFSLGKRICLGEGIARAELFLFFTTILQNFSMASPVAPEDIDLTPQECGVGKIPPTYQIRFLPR
# Cytochrome P450 1A2 = molecular target: T5, Cytochrome P450 1A2 (Homo sapiens, UniProt P05177); test: Inhibition of CYP1A2 (unknown origin); type: ADME
# T5 sequence (P05177 whole entry): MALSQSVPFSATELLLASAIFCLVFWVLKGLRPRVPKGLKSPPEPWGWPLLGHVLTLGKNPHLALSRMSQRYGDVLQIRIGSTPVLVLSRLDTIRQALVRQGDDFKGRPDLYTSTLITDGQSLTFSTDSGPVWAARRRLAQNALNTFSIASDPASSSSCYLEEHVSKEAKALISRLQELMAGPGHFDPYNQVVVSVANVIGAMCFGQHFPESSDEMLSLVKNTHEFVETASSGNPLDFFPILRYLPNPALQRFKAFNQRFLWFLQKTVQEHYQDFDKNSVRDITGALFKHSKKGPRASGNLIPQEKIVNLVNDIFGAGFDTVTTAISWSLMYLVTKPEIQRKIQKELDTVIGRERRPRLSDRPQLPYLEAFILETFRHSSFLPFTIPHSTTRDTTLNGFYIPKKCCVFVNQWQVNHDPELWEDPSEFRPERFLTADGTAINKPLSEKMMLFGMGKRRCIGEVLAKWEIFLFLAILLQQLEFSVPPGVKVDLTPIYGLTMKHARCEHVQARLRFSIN
# Cytochrome P450 2A6 = molecular target: T6, Cytochrome P450 2A6 (Homo sapiens, UniProt P11509); test: Inhibition of CYP2A6 (unknown origin); type: ADME
# T6 sequence (P11509 whole entry): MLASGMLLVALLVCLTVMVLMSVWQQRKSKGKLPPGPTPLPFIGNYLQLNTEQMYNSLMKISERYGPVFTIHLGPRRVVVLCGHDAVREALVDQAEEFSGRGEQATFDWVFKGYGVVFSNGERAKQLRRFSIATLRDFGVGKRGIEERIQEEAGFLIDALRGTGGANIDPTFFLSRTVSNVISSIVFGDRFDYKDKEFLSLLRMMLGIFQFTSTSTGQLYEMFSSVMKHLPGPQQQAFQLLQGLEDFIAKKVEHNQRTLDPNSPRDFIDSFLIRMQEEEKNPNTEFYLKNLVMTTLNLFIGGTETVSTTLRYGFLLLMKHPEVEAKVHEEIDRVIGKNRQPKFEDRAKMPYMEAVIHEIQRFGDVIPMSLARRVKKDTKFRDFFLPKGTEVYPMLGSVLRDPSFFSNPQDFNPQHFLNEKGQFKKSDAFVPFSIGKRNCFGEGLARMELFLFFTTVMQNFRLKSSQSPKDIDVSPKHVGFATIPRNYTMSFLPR
# Cytochrome P450 2C9 = Cytochrome P450 2C9 (Homo sapiens, UniProt P11712); test: Inhibition of CYP2C9 (unknown origin); type: ADME
# Chain of Cytochrome P450 2C9 (P11712 whole entry): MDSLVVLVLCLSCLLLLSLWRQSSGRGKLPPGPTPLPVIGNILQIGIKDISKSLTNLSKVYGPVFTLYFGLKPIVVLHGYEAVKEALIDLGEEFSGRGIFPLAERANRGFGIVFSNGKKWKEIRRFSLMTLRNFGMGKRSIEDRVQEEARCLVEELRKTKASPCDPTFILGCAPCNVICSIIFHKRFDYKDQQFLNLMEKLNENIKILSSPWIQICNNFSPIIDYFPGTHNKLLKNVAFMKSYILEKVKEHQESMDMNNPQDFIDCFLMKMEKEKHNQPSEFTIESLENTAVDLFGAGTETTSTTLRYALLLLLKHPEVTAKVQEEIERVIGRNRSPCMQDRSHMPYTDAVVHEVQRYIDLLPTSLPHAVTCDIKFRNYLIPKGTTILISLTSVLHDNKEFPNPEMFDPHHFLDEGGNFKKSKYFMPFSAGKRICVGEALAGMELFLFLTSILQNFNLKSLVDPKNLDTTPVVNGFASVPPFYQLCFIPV
# [10] = molecular target: T2, Muscarinic acetylcholine receptor M3; test: Antagonist activity at mAChR M3 in human CCRF-CEM cells assessed as inhibition of acetylcholine-mediated calcium flux incubated for 25 mins followed by acetylcholine stimulation measured for 90 secs relative to control; type: functional, cell-based; also: test concentration or dose not given here
# Target sequence in this assay (P20309 whole entry, looked up): as the sequence (P20309 whole entry) above
SMILES,Stability [1] [%],IC50 (Cytochrome P450 3A4) [nM],IC50 (Cytochrome P450 2D6) [nM],Papp at 4 h [2] [×10⁻⁶ cm/s],IC50 [3] [nM],IC50 [4] [nM],Stability [5] [%],Stability [6] [%],Papp at 4 h [7] [×10⁻⁶ cm/s],further results
C/C(CN(C[C@H]1Cc2ccccc2CN1)[C@H]1CCCc2cccnc21)=C(/F)CN,15,1800,110,70,> 17000,1800,61,35,,IC50 (Cytochrome P450 2C8): 18000 nM
NC/C=C\CN(C[C@H]1Cc2ccccc2CN1)[C@H]1CCCc2cccnc21,4,,,57,610,10,4,100,,
"NCC1CC1CN(C[C@H]1Cc2ccccc2CN1)[C@H]1CCCc2cccnc21 (single isomer, unassigned; diastereomer 1) [listing 1 of 2 here]",1,,540,13,> 33000,6.4,1,100,,"permeability ([7]; pampa, pH 5.5, 4 h, 4 h): 0.8 ×10⁻⁶ cm/s"
FC1(F)CCC(NC/C=C\CN(C[C@H]2Cc3ccccc3CN2)[C@H]2CCCc3cccnc32)CC1,3,,540,1.3,11000,,1,44,,Activity [8]: Active; Activity [9]: Active
NC/C=C/CN(C[C@H]1Cc2ccccc2CN1)[C@H]1CCCc2cccnc21,11,,,83,> 16000,,34,100,26,inhibition (INH) (Cytochrome P450 2C8; human): Not Active; inhibition (INH) (Cytochrome P450 2C19; human): Not Active; inhibition (INH) (Cytochrome P450 2B6): Not Active; inhibition (INH) (Cytochrome P450 1A2): Not Active; inhibition (INH) (Cytochrome P450 2A6): Not Active; inhibition (INH) (Cytochrome P450 2C9): Not Active
C/C(CN)=C(/F)CN(C[C@H]1Cc2ccccc2CN1)[C@H]1CCCc2cccnc21,61,2400,140,22,8800,44,72,97,,IC50 (Cytochrome P450 2C19): 19000 nM
"NCC1CC1CN(C[C@H]1Cc2ccccc2CN1)[C@H]1CCCc2cccnc21 (single isomer, unassigned; diastereomer 1) [listing 2 of 2 here]",,,,,,,,,,inhibition [10]: 51%
NC(=O)NC/C=C\CN(C[C@H]1Cc2ccccc2CN1)[C@H]1CCCc2cccnc21,2,,470,11,> 16000,210,2,73,1.3,
N[C@H]1CC[C@@H](N(C[C@H]2Cc3ccccc3CN2)[C@H]2CCCc3cccnc32)CC1,56,> 20000,81,,> 33000,1800,24,86,1,

# From ChEMBL document CHEMBL4138298, “Synthesis of Novel Tetrahydroisoquinoline CXCR4 Antagonists with Rigidified Side-Chains” (ACS Med Chem Lett, 2018)
